Data from PMC8693849 (RSC Advances, 2021).
Converted amounts (≈) assume the structure as drawn.

How the values were obtained:
S. aureus (ATCC 25923) = experiment: Agar diffusion method, zone of inhibition; type: cell-based, Staphylococcus aureus; details: for Diameter of zone inhibition: S. aureus (ATCC 25923), average of triplicate; for zone of inhibition at 10 µg/mL / zone of inhibition at 15 µg/mL: Staphylococcus aureus, ATCC25923, 24 h, read-out: Diameter of zone inhibition
Summary of the method: (§1)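 Bacterial strains were tested by agar diffusion on nutrient agar (peptone 5 and meat extract 3 g L⁻¹ in distilled water, pH 7.0, 2% agar, autoclaved 121 °C for 20 min). Each test compound (1 mg) was dissolved in 1 mL DMSO and made up to 10 mL with sterile water (100 μg mL⁻¹ stock). The solution was placed in the agar, and inhibition zones were measured after 24 h incubation. Values are the mean of triplicate readings.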

S. pyogenes (ATCC 19615) = experiment: Agar diffusion method, zone of inhibition; type: cell-based, Streptococcus pyogenes; details: for Diameter of zone inhibition: S. pyogenes (ATCC 19615), average of triplicate; for zone of inhibition at 10 µg/mL / zone of inhibition at 15 µg/mL: Streptococcus pyogenes, ATCC19615, 24 h, read-out: Diameter of zone inhibition
P. fluorescens (S 97) = experiment: Agar diffusion method, zone of inhibition; type: cell-based, Pseudomonas fluorescens; details: for zone of inhibition at 10 µg/mL / zone of inhibition at 15 µg/mL: Pseudomonas fluorescens, 24 h, read-out: Diameter of zone inhibition
Summary of the method: as §1

C. albicans = experiment: Agar diffusion method, zone of inhibition; type: cell-based, Candida albicans; details: for Diameter of zone inhibition: C. albicans, average of triplicate; for zone of inhibition at 10 µg/mL / zone of inhibition at 15 µg/mL: Candida albicans, 24 h, read-out: Diameter of zone inhibition
Summary of the method: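 For agar diffusion against C. albicans, each test compound (1 mg) was dissolved in 1 mL DMSO and diluted to 10 mL with sterile water (100 μg mL⁻¹ stock). The solution was placed in the agar, and the inhibition zone diameter was read after 24 h. Values are the average of triplicate readings.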

[1] = test system: K. pneumoniae (MDR clinical isolate); experiment: Zone of inhibition against MDR clinical isolate; type: cell-based; details: for Diameter of zone inhibition: MDR K. pneumoniae clinical isolate, 15 μg mL^−1; for zone of inhibition at 15 µg/mL: Klebsiella pneumoniae, read-out: Diameter of zone inhibition
[2] = test system: MRSA1 (methicillin resistant S. aureus); experiment: Zone of inhibition against MDR clinical isolate; type: cell-based; details: for Diameter of zone inhibition: MRSA1 clinical isolate, 15 μg mL^−1; for zone of inhibition at 15 µg/mL: Staphylococcus aureus, read-out: Diameter of zone inhibition
[3] = test system: K. pneumoniae (MDR clinical isolate); experiment: Minimal inhibitory concentration; type: cell-based; details: for SI (selectivity index, CC50/MIC): K. pneumoniae vs VERO cells
Summary of the method: (§2)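 Broth microdilution against MDR clinical isolates: 80 μl Mueller–Hinton broth plus 20 μl tween 80 received 100 μl test compound, then two-fold serial dilution. Each well was inoculated with 100 μl of 0.5 McFarland suspension ([…]) and incubated covered at 35 ± 2 °C for 24 h. MIC is the lowest concentration inhibiting growth.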

[4] = test system: K. pneumoniae (MDR clinical isolate); experiment: Minimum bactericidal concentration; type: cell-based; details: >4 = bacteriostatic
VERO cells = experiment: In vitro cytotoxicity, MTT assay; type: cell-based, African Green Monkey; details: normal VERO cells, 72 h, Table 4
Gram-negative bacteria = experiment: Agar diffusion method; type: cell-based, P. phaseolicola (GSPB 2828) and P. fluorescens (S 97); details: summary of Table 1
Summary of the method: as §1

[5] = test system: P. phaseolicola (GSPB 2828); experiment: Agar diffusion method, zone of inhibition; type: cell-based, Pseudomonas phaseolicola; details: Pseudomonas, 24 h, read-out: Diameter of zone inhibition
Summary of the method: as §1

[6] = test system: MRSA1 (methicillin resistant S. aureus); experiment: Minimal inhibitory concentration; type: cell-based; details: for SI (selectivity index, CC50/MIC): MRSA1 vs VERO cells; for Activity against methicillin resistant S. aureus: MDR clinical isolate, Table 2
Summary of the method: as §2

Gram-positive bacteria = experiment: Agar diffusion method; type: cell-based, S. aureus (ATCC 25923) and S. pyogenes (ATCC 19615); details: summary of Table 1
Summary of the method: as §1

[7] = test system: MRSA1 (methicillin resistant S. aureus); experiment: Minimum bactericidal concentration; type: cell-based; details: MRSA; >4 = bacteriostatic
[8] = MDR K. pneumoniae clinical isolate, Table 2

## 2-(5-(4-Chlorophenyl)-6-cyano-2-(2-hydroxyphenyl)-7-imino-1,2-dihydro-[1,2,4]triazolo[1,5-a]pyrimidin-3(7H)-yl)propanoic acid [Compound 8a]
S. aureus (ATCC 25923); 10 μg mL^−1, 24 h
  Diameter of zone inhibition: 13 mm
S. aureus (ATCC 25923); 15 μg mL^−1, 24 h
  Diameter of zone inhibition: 20 mm
S. pyogenes (ATCC 19615); 10 μg mL^−1, 24 h
  Diameter of zone inhibition: 12 mm
P. fluorescens (S 97); P. fluorescens (S 97), 15 μg mL^−1, 24 h, average of triplicate
  Diameter of zone inhibition: 29 mm
C. albicans; 10 μg mL^−1, 24 h
  Diameter of zone inhibition: 10 mm
C. albicans; 15 μg mL^−1, 24 h
  Diameter of zone inhibition: 13 mm
[1]
  Diameter of zone inhibition: 28 mm
[2]
  Diameter of zone inhibition: 6 mm
[3]; K. pneumoniae, Table 3
  MIC: 12.5 µg/mL
[3]; [8]
  MIC: 12.5 µg/mL
[4]
  MIC index (MBC/MIC): > 4
VERO cells
  CC50: 125 µg/mL
Gram-negative bacteria
  Activity against Gram-negative bacteria: active

## 2-(5-(4-Chlorophenyl)-6-cyano-2-(2-hydroxyphenyl)-7-imino-2-methyl-1,2-dihydro-[1,2,4]triazolo[1,5-a]pyrimidin-3(7H)-yl)propanoic acid [Compound 8b]
S. aureus (ATCC 25923); 10 μg mL^−1, 24 h
  Diameter of zone inhibition: 12 mm
S. aureus (ATCC 25923); 15 μg mL^−1, 24 h
  Diameter of zone inhibition: 22 mm
S. pyogenes (ATCC 19615); 15 μg mL^−1, 24 h
  Diameter of zone inhibition: 26 mm
C. albicans; 10 μg mL^−1, 24 h
  Diameter of zone inhibition: 8 mm
C. albicans; 15 μg mL^−1, 24 h
  Diameter of zone inhibition: 10 mm
[1]
  Diameter of zone inhibition: 27 mm
[2]
  Diameter of zone inhibition: 8 mm
[3]; K. pneumoniae, Table 4
  MIC: 25 µg/mL
[3]; [8]
  MIC: 25 µg/mL
VERO cells
  CC50: 125 µg/mL
Gram-negative bacteria
  Activity against Gram-negative bacteria: active

## CC(=O)C1=C(C)N2NC(C)(c3ccccc3O)N(C(Cc3c[nH]c4ccccc34)C(=O)O)C2=NC1c1ccc(Cl)cc1 (centres unmarked) [Compound 2d, 2-(6-Acetyl-5-(4-chlorophenyl)-2-(2-hydroxyphenyl)-2,7-dimethyl-1,2-dihydro-[1,2,4]triazolo[1,5-a]pyrimidin-3(5H)-yl)-3-(1H-indol-3-yl)propanoic acid]
S. aureus (ATCC 25923)
  zone of inhibition at 10 µg/mL: 20 mm
S. pyogenes (ATCC 19615)
  zone of inhibition at 10 µg/mL: 20 mm
[5]
  zone of inhibition at 10 µg/mL: 12 mm
  zone of inhibition at 15 µg/mL: 22 mm
C. albicans
  zone of inhibition at 10 µg/mL: 9 mm
  zone of inhibition at 15 µg/mL: 12 mm
[1]
  zone of inhibition at 15 µg/mL: 6 mm
[2]
  zone of inhibition at 15 µg/mL: 28 mm
[6]; MRSA1, Table 4
  MIC: 25 µg/mL (≈ 42.8 µM)
[6]
  SI (selectivity index, CC50/MIC): 20
[6]; Staphylococcus aureus
  MIC: 25 µg/mL (≈ 42.8 µM)
Gram-positive bacteria
  Activity against Gram-positive bacteria: active

## CCOC(=O)C1=C(C)N2NC(c3ccccc3O)N(C(Cc3c[nH]c4ccccc34)C(=O)O)C2=NC1c1ccc(Cl)cc1 (centres unmarked) [Compound 3c, 2-(5-(4-Chlorophenyl)-6-(ethoxycarbonyl)-2-(2-hydroxyphenyl)-7-methyl-1,2-dihydro-[1,2,4]triazolo[1,5-a]pyrimidin-3(5H)-yl)-3-(1H-indol-3-yl)propanoic acid]
[5]
  zone of inhibition at 10 µg/mL: 10 mm
P. fluorescens (S 97)
  zone of inhibition at 10 µg/mL: 8 mm
  zone of inhibition at 15 µg/mL: 23 mm
C. albicans
  zone of inhibition at 10 µg/mL: 6 mm
  zone of inhibition at 15 µg/mL: 7 mm
[1]
  zone of inhibition at 15 µg/mL: 9 mm
[2]
  zone of inhibition at 15 µg/mL: 24 mm
[6]
  Activity against methicillin resistant S. aureus: remarkable activity
  SI (selectivity index, CC50/MIC): 20
[6]; MRSA1, Table 3
  MIC: 12.5 µg/mL (≈ 20.8 µM)
[6]; Staphylococcus aureus
  MIC: 12.5 µg/mL (≈ 20.8 µM)
[7]
  MIC index (MBC/MIC): > 4
Gram-positive bacteria
  Activity against Gram-positive bacteria: active

## CC(C(=O)O)N1c2nc(-c3ccc(Cl)cc3)c(C#N)c(=O)n2NC1c1ccccc1O (centres unmarked) [Compound 9a, 2-(5-(4-Chlorophenyl)-6-cyano-2-(2-hydroxyphenyl)-7-oxo-1,2-dihydro-[1,2,4]triazolo[1,5-a]pyrimidin-3(7H)-yl)propanoic acid]
S. aureus (ATCC 25923)
  zone of inhibition at 15 µg/mL: 26 mm
S. pyogenes (ATCC 19615)
  zone of inhibition at 10 µg/mL: 12 mm
  zone of inhibition at 15 µg/mL: 27 mm
[5]
  zone of inhibition at 15 µg/mL: 30 mm
P. fluorescens (S 97)
  zone of inhibition at 15 µg/mL: 30 mm
C. albicans
  zone of inhibition at 10 µg/mL: 6 mm
  zone of inhibition at 15 µg/mL: 9 mm
[1]
  zone of inhibition at 15 µg/mL: 27 mm
[2]
  zone of inhibition at 15 µg/mL: 5 mm
[3]
  SI (selectivity index, CC50/MIC): 20
[3]; K. pneumoniae, Table 4
  MIC: 25 µg/mL (≈ 57.1 µM)
Gram-negative bacteria
  Activity against Gram-negative bacteria: active

## CC(C(=O)O)N1c2nc(-c3ccc(Cl)cc3)c(C#N)c(=O)n2NC1(C)c1ccccc1O (centres unmarked) [Compound 9b, 2-(5-(4-Chlorophenyl)-6-cyano-2-(2-hydroxyphenyl)-2-methyl-7-oxo-1,2-dihydro-[1,2,4]triazolo[1,5-a]pyrimidin-3(7H)-yl)propanoic acid]
S. aureus (ATCC 25923)
  zone of inhibition at 10 µg/mL: 15 mm
  zone of inhibition at 15 µg/mL: 26 mm
S. pyogenes (ATCC 19615)
  zone of inhibition at 15 µg/mL: 25 mm
[5]
  zone of inhibition at 10 µg/mL: 19 mm
P. fluorescens (S 97)
  zone of inhibition at 15 µg/mL: 28 mm
C. albicans
  zone of inhibition at 10 µg/mL: 6 mm
  zone of inhibition at 15 µg/mL: 8 mm
[1]
  zone of inhibition at 15 µg/mL: 29 mm
[2]
  zone of inhibition at 15 µg/mL: 7 mm
[3]
  SI (selectivity index, CC50/MIC): 10
[3]; K. pneumoniae, Table 4
  MIC: 25 µg/mL (≈ 55.3 µM)
Gram-negative bacteria
  Activity against Gram-negative bacteria: active

## N#Cc1c(-c2ccc(Cl)cc2)nc2n(c1=O)NC(c1ccccc1O)N2C(Cc1c[nH]c2ccccc12)C(=O)O (centres unmarked) [Compound 9c, 2-(5-(4-Chlorophenyl)-6-cyano-2-(2-hydroxyphenyl)-7-oxo-1,2-dihydro-[1,2,4]triazolo[1,5-a]pyrimidin-3(7H)-yl)-3-(1H-indol-3-yl)propanoic acid]
S. pyogenes (ATCC 19615)
  zone of inhibition at 10 µg/mL: 19 mm
[5]
  zone of inhibition at 10 µg/mL: 10 mm
  zone of inhibition at 15 µg/mL: 22 mm
P. fluorescens (S 97)
  zone of inhibition at 10 µg/mL: 11 mm
  zone of inhibition at 15 µg/mL: 20 mm
C. albicans
  zone of inhibition at 10 µg/mL: 9 mm
  zone of inhibition at 15 µg/mL: 11 mm
[1]
  zone of inhibition at 15 µg/mL: 13 mm
[2]
  zone of inhibition at 15 µg/mL: 27 mm
[6]; MRSA1, Table 4
  MIC: 25 µg/mL (≈ 45.2 µM)
[6]
  SI (selectivity index, CC50/MIC): 10
[6]; Staphylococcus aureus
  MIC: 25 µg/mL (≈ 45.2 µM)
Gram-positive bacteria
  Activity against Gram-positive bacteria: active

## CC1(c2ccccc2O)Nn2c(nc(-c3ccc(Cl)cc3)c(C#N)c2=O)N1C(Cc1c[nH]c2ccccc12)C(=O)O (centres unmarked) [Compound 9d, 2-(5-(4-Chlorophenyl)-6-cyano-2-(2-hydroxyphenyl)-2-methyl-7-oxo-1,2-dihydro-[1,2,4]triazolo[1,5-a]pyrimidin-3(7H)-yl)-3-(1H-indol-3-yl)propanoic acid]
S. aureus (ATCC 25923)
  zone of inhibition at 10 µg/mL: 20 mm
S. pyogenes (ATCC 19615)
  zone of inhibition at 10 µg/mL: 19 mm
[5]
  zone of inhibition at 10 µg/mL: 10 mm
P. fluorescens (S 97)
  zone of inhibition at 10 µg/mL: 12 mm
  zone of inhibition at 15 µg/mL: 23 mm
C. albicans
  zone of inhibition at 10 µg/mL: 7 mm
  zone of inhibition at 15 µg/mL: 8 mm
[1]
  zone of inhibition at 15 µg/mL: 11 mm
[2]
  zone of inhibition at 15 µg/mL: 29 mm
[6]
  Activity against methicillin resistant S. aureus: remarkable activity
  SI (selectivity index, CC50/MIC): 40
[6]; MRSA1, Table 3
  MIC: 12.5 µg/mL (≈ 22 µM)
[6]; Staphylococcus aureus
  MIC: 12.5 µg/mL (≈ 22 µM)
[7]
  MIC index (MBC/MIC): > 4
Gram-positive bacteria
  Activity against Gram-positive bacteria: active
